Assay results: ChEMBL document CHEMBL1158430, “Bulky 1,4-benzoxazine derivatives with antifungal activity” (2009)
≈ marks a conversion by molar mass, not a printed value. Calls of active or inactive are those of the source. The calls are words filed in the database; no cut-off is given here.

Key:
[1] = tested on: Pichia kudriavzevii; assay: Antifungal activity against Candida krusei after 24 hrs by broth microdilution assay; type: functional
Method in brief: (§1)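 Yeasts kept on Sabouraud agar by serial passage. A single colony was suspended in saline, washed twice, counted by hemocytometer and added at 5 × 10⁴ CFU in RPMI 1640/MOPS pH 7.0 to serial compound dilutions. Compounds were stocked in 20% ethanol. Incubation was at 37 °C. MIC is the lowest concentration giving complete growth inhibition, read visually.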

[2] = tested on: Candida albicans; assay: Antifungal activity against Candida albicans CA-6 infected in CD1 mouse assessed as reduction of inflammatory foci in kidney at 10 mg/kg, ip pretreated 2 hrs before fungus-challenge and once daily for 6 days measured 7 days post-infection by periodic acid-Schiff staining; type: functional, organism-based; design: dose 10 mg/kg
Method in brief: (§2)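 CD1 mice were challenged i.v. with 7 × 10⁵ CA-6 per mouse. Dosing was 10 mg/kg 2 h before challenge, then once daily for 6 days. Kidneys were excised 7 days post-infection, formalin-fixed and paraffin-embedded. Sections were stained with periodic acid-Schiff and assessed histologically for fungal cells and inflammatory foci.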

[3] = tested on: Candida parapsilosis; assay: Antifungal activity against Candida parapsilosis after 24 hrs by broth microdilution assay; type: functional; details: Lodderomyces parapsilosis; method in brief: as §1
[4] = tested on: Cryptococcus neoformans; assay: Antifungal activity against Cryptococcus neoformans 6995 after 48 hrs by broth microdilution assay; type: functional; details: Cryptococcus neoformans, 6995, 48 h
[5] = tested on: Cryptococcus neoformans; assay: Antifungal activity against Cryptococcus neoformans CAP67 after 48 hrs by broth microdilution assay; type: functional; details: CAP67, 48 h
[6] = tested on: Nakaseomyces glabratus; assay: Antifungal activity against Candida glabrata after 24 hrs by broth microdilution assay; type: functional; method in brief: as §1
[7] = tested on: Candida albicans; assay: Antifungal activity against Candida albicans CA-6 infected in CD1 mouse assessed as reduction fungal cell number in kidney at 10 mg/kg, ip pretreated 2 hrs before fungus-challenge and once daily for 6 days measured 7 days post-infection by periodic acid-Schiff staining; type: functional, organism-based; design: dose 10 mg/kg; method in brief: as §2
[8] = tested on: Nakaseomyces glabratus; assay: Antifungal activity against Candida glabrata after 48 hrs by broth microdilution assay; type: functional; method in brief: as §1
[9] = tested on: Candida albicans; assay: Antifungal activity against Candida albicans CA-6 infected in CD1 mouse assessed as reduction of fungal burden in kidneys at 10 mg/kg, ip pretreated 2 hrs before fungus-challenge and once daily for 6 days measured 7 days post-infection; type: functional, organism-based; design: dose 10 mg/kg; details: Kidney
Method in brief: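 Female outbred CD1 mice, 8–10 weeks old, were infected i.v. on day 0 with 2.5 × 10⁵ CA-6 blastospores. Dosing was 10 mg/kg i.p. 2 h before challenge, then daily for 6 days; vehicle was 0.2 ml 2% EtOH in saline i.p. At day 7, kidney homogenates were serially diluted and plated on Sabouraud agar for CFU. Three experiments, 4 mice/group.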

[10] = tested on: Candida albicans; assay: Antifungal activity against Candida albicans CA-6 after 48 hrs by broth microdilution assay; type: functional; details: CA-6, 48 h; method in brief: as §1
[11] = tested on: Candida albicans; assay: Antifungal activity against Candida albicans PCA-2 after 48 hrs by broth microdilution assay; type: functional; details: PCA-2, 48 h; method in brief: as §1
[12] = tested on: Candida albicans; assay: Antifungal activity against Candida albicans CA-6 infected in CD1 mouse assessed as survival from fungus-induced mortality at 10 mg/kg, ip pretreated 2 hrs before fungus-challenge and once daily for 6 days; type: functional
Method in brief: (§3)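 Female outbred CD1 mice, 8–10 weeks old, infected i.v. on day 0 with C. albicans CA-6 blastospores (7 × 10⁵/mouse). Given 10 mg/kg i.p. 2 h before infection, then once daily for 6 consecutive days. Vehicle was 0.2 ml 2% EtOH in saline i.p. Survival monitored over a 30-day observation period. Three repeat experiments, 4 animals/group.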

[13] = tested on: Candida albicans; assay: Antifungal activity against Candida albicans PCA-2 after 24 hrs by broth microdilution assay; type: functional; details: PCA-2, 24 h; method in brief: as §1
[14] = tested on: Pichia kudriavzevii; assay: Antifungal activity against Candida krusei after 48 hrs by broth microdilution assay; type: functional; method in brief: as §1
[15] = tested on: Candida albicans; assay: Antifungal activity against Candida albicans CA-6 after 24 hrs by broth microdilution assay; type: functional; details: CA-6, 24 h; method in brief: as §1
[16] = tested on: Candida parapsilosis; assay: Antifungal activity against Candida parapsilosis after 48 hrs by broth microdilution assay; type: functional; details: Lodderomyces parapsilosis; method in brief: as §1
[17] = tested on: Candida albicans; assay: Antifungal activity against Candida albicans CA-6 infected in CD1 mouse assessed as reduction of fungal burden in kidneys treated with 0.3 ml serum of 10 mg/kg, ip dosed mouse collected after 1 hr determined 7 days post-infection; type: functional, organism-based; design: dose 10 mg/kg; details: Kidney
Method in brief: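 Donor mice received 10 mg/kg i.p. or vehicle (0.2 ml 2% EtOH in saline); serum was collected 1 h later. Recipient CD1 mice received 0.3 ml serum i.p. 1 h before i.v. challenge with 7 × 10⁵ CA-6 per mouse. Kidney CFU were counted on Sabouraud agar 7 days after challenge.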

[18] = tested on: Candida albicans; assay: Antifungal activity against Candida albicans CA-6 infected in CD1 mouse assessed as survival days in 30 days observation period at 10 mg/kg, ip pretreated 2 hrs before fungus-challenge and once daily for 6 days; type: functional; details: route intraperitoneal; method in brief: as §3

SMILES	MIC [1] [µg/mL]	Activity [2]	MIC [3] [µg/mL]	MIC [4] [µg/mL]	MIC [5] [µg/mL]	MIC [6] [µg/mL]	Activity [7]	MIC [8] [µg/mL]	Activity [9]	MIC [10] [µg/mL]	MIC [11] [µg/mL]	Activity ([12]; route intraperitoneal) [%]	MIC [13] [µg/mL]	MIC [14] [µg/mL]	MIC [15] [µg/mL]	MIC [16] [µg/mL]	Activity [17]	Activity [12]	Activity [18] [days]
CCCCC1Oc2ccc(OC[C@@H]3CO[C@](Cn4ccnc4)(c4ccc(Cl)cc4Cl)O3)cc2N(C)C1=O (relative stereo)	3.9 (≈ 7.14 µM)	Active	125 (≈ 229 µM)	7.8 (≈ 14.3 µM)	3.9 (≈ 7.14 µM)	62.5 (≈ 114 µM)	Active	> 500	Active	0.49 (≈ 0.897 µM)	> 500	50	> 500	7.8 (≈ 14.3 µM)	0.49 (≈ 0.897 µM)	500 (≈ 915 µM)	Active	–	–
CN1C(=O)COc2ccc(OC[C@@H]3CO[C@](Cn4ccnc4)(c4ccc(Cl)cc4Cl)O3)cc21 (relative stereo)	15.6 (≈ 31.8 µM)	–	> 500	1.95 (≈ 3.98 µM)	0.03 (≈ 0.0612 µM)	15.6 (≈ 31.8 µM)	–	250 (≈ 510 µM)	–	0.49 (≈ 0.999 µM)	> 500	–	> 500	> 500	0.49 (≈ 0.999 µM)	> 500	–	inactive	–
CN1C(=O)COc2ccc(OC[C@H]3CO[C@](Cn4ccnc4)(c4ccc(Cl)cc4Cl)O3)cc21 (relative stereo)	15.6 (≈ 31.8 µM)	–	250 (≈ 510 µM)	0.24 (≈ 0.489 µM)	0.0019 (≈ 0.00387 µM)	7.8 (≈ 15.9 µM)	–	> 500	–	0.49 (≈ 0.999 µM)	> 500	–	> 500	> 500	0.49 (≈ 0.999 µM)	> 500	–	inactive	–
CCCCC1Oc2ccc(OC[C@H]3CO[C@](Cn4ccnc4)(c4ccc(Cl)cc4Cl)O3)cc2N(C)C1=O (relative stereo)	3.9 (≈ 7.14 µM)	Active	31.2 (≈ 57.2 µM)	7.8 (≈ 14.3 µM)	1.95 (≈ 3.57 µM)	31.2 (≈ 57.2 µM)	Active	125 (≈ 229 µM)	Active	0.49 (≈ 0.897 µM)	125 (≈ 229 µM)	–	125 (≈ 229 µM)	3.9 (≈ 7.14 µM)	0.49 (≈ 0.897 µM)	31.2 (≈ 57.2 µM)	Active	–	23
OC(Cn1cncn1)(Cn1cncn1)c1ccc(F)cc1F [FLUCONAZOLE]	250 (≈ 816 µM)	Active	7.8 (≈ 25.5 µM)	3.9 (≈ 12.7 µM)	0.49 (≈ 1.6 µM)	125 (≈ 408 µM)	Active	250 (≈ 816 µM)	Active	< 0.0076	> 500	75	> 500	> 500	< 0.0076	15.6 (≈ 50.9 µM)	Active	–	–
CC(=O)N1CCN(c2ccc(OCC3COC(Cn4ccnc4)(c4ccc(Cl)cc4Cl)O3)cc2)CC1 (centres undefined) [KETOCONAZOLE]	0.49 (≈ 0.922 µM)	–	< 6e-05	0.00095 (≈ 0.00179 µM)	0.00012 (≈ 0.000226 µM)	0.12 (≈ 0.226 µM)	–	1.95 (≈ 3.67 µM)	–	< 0.0076	15.6 (≈ 29.4 µM)	–	15.6 (≈ 29.4 µM)	0.97 (≈ 1.83 µM)	< 0.0076	0.00095 (≈ 0.00179 µM)	–	–	–
